# Reference: ChEMBL document CHEMBL1629431, “Synthesis and antitumor activity of some 2, 3-disubstituted quinazolin-4(3H)-ones and 4, 6- disubstituted- 1, 2, 3, 4-tetrahydroquinazolin-2H-ones” (2010)
# Columns and labels:
# Format in all cases: functional
# MDA-MB-468 = assay: Growth inhibition of human MDA-MB-468 cells at 10 uM after 48 hrs by coulter counter method; conditions: MDA-MB-468, 48 h, read-out: GI
# Outline: (§1)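 Single high-dose NCI 60-cell-line panel screen across nine tumor subpanels. Test solutions (0.2 mL) were added in duplicate to wells holding 1.8 mL of culture at 6 × 10⁴ cells/mL. Controls got PBS and DMSO at identical dilutions. Incubation was 48 h at 37 °C in humidified 5% CO₂. Cells were diluted 10-fold in saline, Coulter-counted and dilution-corrected. Results were expressed as percent growth inhibition versus control.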
# NCI-H522 = assay: Growth inhibition of human NCI-H522 cells at 10 uM after 48 hrs by coulter counter method; conditions: NCI-H522, 48 h, read-out: GI; outline: as §1
# SNB-75 = assay: Growth inhibition of human SNB75 cells at 10 uM after 48 hrs by coulter counter method; conditions: SNB-75, 48 h, read-out: GI; outline: as §1
# NCI-H23 = assay: Growth inhibition of human NCI-H23 cells at 10 uM after 48 hrs by coulter counter method; conditions: NCI-H23, 48 h, read-out: GI; outline: as §1
# COLO 205 = assay: Growth inhibition of human COLO205 cells at 10 uM after 48 hrs by coulter counter method; conditions: COLO 205, 48 h, read-out: GI; outline: as §1
# SF-539 = assay: Growth inhibition of human SF539 cells at 10 uM after 48 hrs by coulter counter method; conditions: SF-539, 48 h, read-out: GI; outline: as §1
# UACC-62 = assay: Growth inhibition of human UACC62 cells at 10 uM after 48 hrs by coulter counter method; conditions: UACC-62, 48 h, read-out: GI; outline: as §1
# T47D = assay: Growth inhibition of human T47D cells at 10 uM after 48 hrs by coulter counter method; conditions: read-out: GI; outline: as §1
# U-251 = assay: Growth inhibition of human U251 cells at 10 uM after 48 hrs by coulter counter method; conditions: U-251, 48 h, read-out: GI; outline: as §1
# MCF7 = assay: Growth inhibition of human MCF7 cells at 10 uM after 48 hrs by coulter counter method; conditions: MCF7, 48 h, read-out: GI; outline: as §1
# OVCAR-4 = assay: Growth inhibition of human OVCAR4 cells at 10 uM after 48 hrs by coulter counter method; conditions: OVCAR-4, 48 h, read-out: GI; outline: as §1
# HOP-92 = assay: Growth inhibition of human HOP92 cells at 10 uM after 48 hrs by coulter counter method; conditions: HOP-92, 48 h, read-out: GI; outline: as §1
# [1] = Growth inhibition of human Hs 578T cells at 10 uM after 48 hrs by coulter counter method; conditions: read-out: GI; outline: as §1
# MOLT-4 = assay: Growth inhibition of human MOLT4 cells at 10 uM after 48 hrs by coulter counter method; conditions: MOLT-4, 48 h, read-out: GI; outline: as §1
# HL-60(TB) = assay: Growth inhibition of human HL-60(TB) cells at 10 uM after 48 hrs by coulter counter method; conditions: HL-60, 48 h, read-out: GI
# Outline: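 Part of the NCI 60-cell-line single-high-dose panel. Cells were seeded at 6 × 10⁴ cells/mL with test solution in duplicate wells, alongside PBS/DMSO controls at identical dilutions. Plates were held 48 h at 37 °C in a humidified 5% CO₂ incubator. Cells were then diluted 10-fold in saline and counted by Coulter counter, with counts corrected for dilution. Results are percent growth of treated cells, reported as GI %.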
# 786-0 = assay: Growth inhibition of human 786-0 cells at 10 uM after 48 hrs by coulter counter method; conditions: 786-0, 48 h, read-out: GI; outline: as §1
# KM12 = assay: Growth inhibition of human KM12 cells at 10 uM after 48 hrs by coulter counter method; conditions: KM12, 48 h, read-out: GI; outline: as §1
# UO-31 = assay: Growth inhibition of human UO31 cells at 10 uM after 48 hrs by coulter counter method; conditions: UO-31, 48 h, read-out: GI; outline: as §1
# SK-MEL-2 = assay: Growth inhibition of human SK-MEL-2 cells at 10 uM after 48 hrs by coulter counter method; conditions: SK-MEL-2, 48 h, read-out: GI; outline: as §1
# A549 = assay: Growth inhibition of human A549 cells at 10 uM after 48 hrs by coulter counter method; conditions: A549, 48 h, read-out: GI; outline: as §1
# SN12C = assay: Growth inhibition of human SN12C cells at 10 uM after 48 hrs by coulter counter method; conditions: read-out: GI; outline: as §1
# CAKI-1 = assay: Growth inhibition of human Caki1 cells at 10 uM after 48 hrs by coulter counter method; conditions: CAKI-1, 48 h, read-out: GI; outline: as §1
# NCI-H226 = assay: Growth inhibition of human NCI-H226 cells at 10 uM after 48 hrs by coulter counter method; conditions: NCI-H226, 48 h, read-out: GI; outline: as §1
# IGROV-1 = assay: Growth inhibition of human IGROV1 cells at 10 uM after 48 hrs by coulter counter method; conditions: IGROV-1, 48 h, read-out: GI; outline: as §1
# MDA-MB-231 = assay: Growth inhibition of human MDA-MB-231 cells at 10 uM after 48 hrs by coulter counter method; conditions: MDA-MB-231, 48 h, read-out: GI; outline: as §1
# SR = assay: Growth inhibition of human SR cells at 10 uM after 48 hrs by coulter counter method; conditions: read-out: GI; outline: as §1
# SK-OV-3 = assay: Growth inhibition of human SKOV3 cells at 10 uM after 48 hrs by coulter counter method; conditions: SK-OV-3, 48 h, read-out: GI; outline: as §1
# M14 = assay: Growth inhibition of human M14 cells at 10 uM after 48 hrs by coulter counter method; conditions: M14, 48 h, read-out: GI; outline: as §1
# SF-268 = assay: Growth inhibition of human SF268 cells at 10 uM after 48 hrs by coulter counter method; conditions: SF-268, 48 h, read-out: GI; outline: as §1
# SK-MEL-28 = assay: Growth inhibition of human SK-MEL-28 cells at 10 uM after 48 hrs by coulter counter method; conditions: SK-MEL-28, 48 h, read-out: GI; outline: as §1
# CCRF-CEM = assay: Growth inhibition of human CCRF-CEM cells at 10 uM after 48 hrs by coulter counter method; conditions: read-out: GI; outline: as §1
# HCT-116 = assay: Growth inhibition of human HCT116 cells at 10 uM after 48 hrs by coulter counter method; conditions: HCT-116, 48 h, read-out: GI; outline: as §1
# K562 = assay: Growth inhibition of human K562 cells at 10 uM after 48 hrs by coulter counter method; conditions: K562, 48 h, read-out: GI; outline: as §1
# PC-3 = assay: Growth inhibition of human PC3 cells at 10 uM after 48 hrs by coulter counter method; conditions: PC-3, 48 h, read-out: GI; outline: as §1
Structure (SMILES),inhibition of growth at 10 µM (MDA-MB-468) [%],inhibition of growth at 10 µM (NCI-H522) [%],inhibition of growth at 10 µM (SNB-75) [%],inhibition of growth at 10 µM (NCI-H23) [%],inhibition of growth at 10 µM (COLO 205) [%],inhibition of growth at 10 µM (SF-539) [%],inhibition of growth at 10 µM (UACC-62) [%],inhibition of growth at 10 µM (T47D) [%],inhibition of growth at 10 µM (U-251) [%],inhibition of growth at 10 µM (MCF7) [%],inhibition of growth at 10 µM (OVCAR-4) [%],inhibition of growth at 10 µM [1] [%],inhibition of growth at 10 µM (MOLT-4) [%],inhibition of growth at 10 µM (HL-60(TB)) [%],inhibition of growth at 10 µM (786-0) [%],inhibition of growth at 10 µM (KM12) [%],inhibition of growth at 10 µM (UO-31) [%],inhibition of growth at 10 µM (SK-MEL-2) [%],inhibition of growth at 10 µM (SN12C) [%],inhibition of growth at 10 µM (IGROV-1) [%],also measured
O=C(CSc1nc2ccccc2c(=O)n1-c1ccc(Cl)cc1)c1ccc(Cl)cc1,30,52.6,30,30,30,30,30,30,30,30,30,30,30,30,30,30,30,30,30,43.7,inhibition of growth at 10 µM (HOP-92): 30%; inhibition of growth at 10 µM (A549): 30%; inhibition of growth at 10 µM (CAKI-1): 30%; inhibition of growth at 10 µM (NCI-H226): 30%; inhibition of growth at 10 µM (MDA-MB-231): 30%; inhibition of growth at 10 µM (SR): 30%; inhibition of growth at 10 µM (SK-OV-3): 30%; inhibition of growth at 10 µM (M14): 30%; inhibition of growth at 10 µM (SF-268): 30%; inhibition of growth at 10 µM (SK-MEL-28): 30%; inhibition of growth at 10 µM (CCRF-CEM): 30%; inhibition of growth at 10 µM (HCT-116): 30%; inhibition of growth at 10 µM (K562): 30%
COc1ccc(-c2nnc(Nc3nc4ccccc4c(=O)n3-c3ccccc3)s2)cc1,30,30,30,30,58.9,30,30,30,30,30,30,30,30,30,30,30,30,30,30,30,inhibition of growth at 10 µM (PC-3): 30%; inhibition of growth at 10 µM (HOP-92): 30%; inhibition of growth at 10 µM (A549): 30%; inhibition of growth at 10 µM (CAKI-1): 30%; inhibition of growth at 10 µM (NCI-H226): 30%; inhibition of growth at 10 µM (MDA-MB-231): 30%; inhibition of growth at 10 µM (SR): 30%; inhibition of growth at 10 µM (SK-OV-3): 30%; inhibition of growth at 10 µM (M14): 30%; inhibition of growth at 10 µM (SF-268): 30%; inhibition of growth at 10 µM (SK-MEL-28): 30%; inhibition of growth at 10 µM (CCRF-CEM): 30%; inhibition of growth at 10 µM (HCT-116): 30%; inhibition of growth at 10 µM (K562): 30%
CCn1c(SCC(=O)c2ccc(OC)cc2)nc2ccccc2c1=O,30,< 30,30,30,30,30,30,30,30,30,30,30,30,30,30,30,31.6,30,30,30,inhibition of growth at 10 µM (PC-3): 30%; inhibition of growth at 10 µM (HOP-92): 30%; inhibition of growth at 10 µM (A549): 30%; inhibition of growth at 10 µM (CAKI-1): 30%; inhibition of growth at 10 µM (NCI-H226): 30%; inhibition of growth at 10 µM (MDA-MB-231): 30%; inhibition of growth at 10 µM (SR): 30%; inhibition of growth at 10 µM (SK-OV-3): 30%; inhibition of growth at 10 µM (M14): 30%; inhibition of growth at 10 µM (SF-268): 30%; inhibition of growth at 10 µM (SK-MEL-28): 30%; inhibition of growth at 10 µM (CCRF-CEM): 30%; inhibition of growth at 10 µM (HCT-116): 30%
CN(C)c1ccc(-c2nnc(Nc3nc4ccccc4c(=O)n3-c3ccccc3)s2)cc1,,,,,,,,,,,,,34.6,,,,,,,,inhibition of growth at 10 µM (K562): 52%
COc1ccc(C2NC(=O)Nc3ccc(S(=O)(=O)Nc4ccccn4)cc32)cc1 (centres undefined),,,,,,,,43.9,,,,,,,,,40.5,,,,
O=C1Nc2ccc(CNc3ccccn3)cc2C(c2ccc(Cl)cc2)N1 (centres undefined),,,,,,,,43.9,,,,,,,,,40.5,,,,
COc1ccc(-n2c(SCC(=O)c3ccc(Cl)cc3)nc3ccccc3c2=O)cc1,41.4,23,47.4,41.1,53.1,68.6,76.7,30,31.6,34.3,32.1,80.6,30,33.3,31.1,41.8,30,30,32.5,45.7,inhibition of growth at 10 µM (PC-3): 55.3%; inhibition of growth at 10 µM (NCI-H226): 75.6%; inhibition of growth at 10 µM (MDA-MB-231): 33.3%; inhibition of growth at 10 µM (SR): 30%; inhibition of growth at 10 µM (SK-OV-3): 31.9%; inhibition of growth at 10 µM (M14): 30%; inhibition of growth at 10 µM (SF-268): 49%; inhibition of growth at 10 µM (SK-MEL-28): 30%; inhibition of growth at 10 µM (CCRF-CEM): 30%; inhibition of growth at 10 µM (HCT-116): 54.6%
O=c1nc(Nc2nc3ccccc3c(=O)n2-c2ccc(Cl)cc2)cc(O)[nH]1,,,,,,,,,,,,,34.6,,,,,,,,inhibition of growth at 10 µM (K562): 52%
O=c1nc(Nc2nc3ccccc3c(=O)n2-c2ccccc2)cc(O)[nH]1,,,,,,,,,,,,,,,,,,,,72.3,
